Assay outcomes deposited in PubChem BioAssay by PCMD.
eIF2B yeast act = eIF2B (yeast) activity modulation. S. cerevisiae eIF2B-epsilon R284H, GCN4-lacZ luminescence. inhibition, % at 25 µM (by protocol). 0.91% of 27,000 active. AID 688;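 active = mutant luminescence inhibited past about 50% while wild type luminescence and mutant growth stay under set limits, limit read from the data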
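Material: yeast eIF2B-epsilon R284H mutant carrying GCN4–beta-galactosidase fusion. Medium: YPD yeast growth medium. Incubation: 16 h growth with compound at 30 °C, 90 min Beta-Glo step. Signal: Beta-Glo luminescence plus absorbance at 595 nm. Evaluation: % inhibition of reporter signal and growth versus controls. Doses: 25 µM single dose.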
Yeast tox = Inhibitors of S. cerevisiae growth, toxicity. S. cerevisiae wild-type growth, A595 turbidity, 16 h. growth inhibition, % at 25 µM (by protocol). 0.3% of 30,000 active. AID 685;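 active = mutant and wild-type yeast strains alike exhibit over 30% growth inhibition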;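 also: 0% = untreated cell controls and 100% = YPD media blanks without cells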
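system = S. cerevisiae wild-type or eIF2Bepsilon-R284H mutant strain | buffer or medium = YPD medium | dosing = one dose, 25 µM compound, 0.2% DMSO | schedule = 16 h at 30 °C | measured by = A595 turbidity | evaluation = growth inhibition (%) versus cell controls and blanks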
Active calls of the source: *. A selection: hits, their analogues and other compounds. The true share with any hit is near 1.1%.

`CCOC(=O)C1CCCN(c2nc(C)nc3c2oc2ccccc23)C1` (stereo not drawn) gave eIF2B yeast act 12.4 and Yeast tox -0.6.
For O=C1c2cccc3cccc(c23)C(=O)N1c1ccncc1 the results were eIF2B yeast act -56.0 and Yeast tox 44.3*.
`CN1CCN(C2=Cc3ccccc3Sc3cc(F)c(F)cc32)CC1` gave eIF2B yeast act 75.3 and Yeast tox 94.2*.
`COc1ccc(Cl)cc1NC(=O)C(=O)NC1CCCCCC1` gave eIF2B yeast act 18.7 and Yeast tox 12.5.
Screening CCCC1CC(C)(c2csc(Nc3ccc(OCC)cc3)n2)OC1=O (stereo not drawn) returned eIF2B yeast act 54.0* and Yeast tox -2.3.
`CC(C)C(=O)N(c1ccc(F)cc1)C1C=CS(=O)(=O)C1` (stereo not drawn) gave eIF2B yeast act 22.7 and Yeast tox 25.3.
Screening O=C(O)C1CSC(CCc2ccccc2)N1 (stereo not drawn) returned Yeast tox -2.1.
For COc1ccc(S(=O)(=O)CCC(=O)N2c3ccccc3CC2C)cc1 (stereo not drawn) the results were eIF2B yeast act 55.8* and Yeast tox -3.6.
`CCOC(=O)C1CCCN(C(=O)c2cc3c(=O)n4cccc(C)c4nc3n2C)C1` (stereo not drawn) gave eIF2B yeast act -4.0 and Yeast tox 20.3.
`O=C(O)CN1CCCC1=Nc1ccccc1` gave Yeast tox 8.3.
`CN1CCN(CCC(=O)N2c3ccccc3Sc3ccc(Cl)cc32)CC1` gave eIF2B yeast act 19.8 and Yeast tox -1.5.
COc1cccc(-c2nnc(-c3ccc(C(F)(F)F)cc3)o2)c1 was read as eIF2B yeast act -30.0 and Yeast tox -2.6.
`Brc1ccc(CN2CCSCC2)cc1` gave eIF2B yeast act 10.8 and Yeast tox 8.8.
Screening Cc1occc1-c1nnc(SCC(=O)Nc2nc3ccccc3s2)o1 returned eIF2B yeast act 5.7 and Yeast tox 10.0.
`CCNC(=O)CC1C(=O)N(c2ccccc2)C(=O)N1CCc1ccc(OC)cc1` (stereo not drawn) gave eIF2B yeast act 14.4 and Yeast tox 5.1.
CCOC(=O)N1CCN(C(=O)COc2cc(=O)n(CC)c3ccccc23)CC1 was read as eIF2B yeast act 67.8* and Yeast tox 4.6.
CCc1ccc(-c2cn(-c3nc(C)cc(C)n3)c(=N)o2)cc1 was read as eIF2B yeast act 19.3 and Yeast tox 28.8.
Screening Cc1ccc(C)c(N=C2CCCN2Cc2ccccc2)c1C#N returned eIF2B yeast act 56.8*.
For CCOC(=O)C1=C(CSc2nc3c(cc2C#N)CN(C)CC3)OC(N)=C(C#N)C1c1ccccc1 (stereo not drawn) the results were eIF2B yeast act 17.8 and Yeast tox -6.2.
CC(=O)Nc1ccc(C(=O)N2CCN(C(=O)c3ccco3)CC2)cc1 was read as eIF2B yeast act 12.7 and Yeast tox -1.7.
COCCN1CCN(c2cc(-c3ccccc3)nc3cc(-c4cccc(F)c4)nn23)CC1 was read as Yeast tox 73.8*.
`COc1ccc(C2Oc3ccccc3N2C(C)=O)cc1` (stereo not drawn) gave eIF2B yeast act 0.2 and Yeast tox -34.0.
`Cc1ccc(-c2cc(C(=O)Nc3c(C)n(C)n(-c4ccccc4)c3=O)[nH]n2)c(O)c1` gave Yeast tox -14.1.
For O=C1CNC(=O)N1Cc1ccc(Br)cc1 the results were eIF2B yeast act 51.0* and Yeast tox -8.9.
Screening CCS(=O)(=O)N1CCN(C(=O)c2ccccc2)CC1 returned eIF2B yeast act 10.6 and Yeast tox 11.8.
Screening Brc1cnc(N2CCOCC2)nc1N1CCCCC1 returned eIF2B yeast act 30.2 and Yeast tox 9.2.
For CCSc1nnc(NC(=O)c2csc3c2CCCC3)s1 the results were eIF2B yeast act -2.6.
`O=C(Nc1nc2ccc(Cl)cc2s1)C1CCCO1` (stereo not drawn) gave Yeast tox 30.0*.
For CCCC1COC(Cn2cncn2)(c2ccc(C)cc2)O1 (stereo not drawn) the results were eIF2B yeast act 92.4 and Yeast tox 93.4*.
COCC(=O)NC(c1ccccc1)c1ccccc1 was read as eIF2B yeast act 62.4* and Yeast tox 8.7.
CC(=O)c1c(C)[nH]c(C(=O)OCn2nnc3ccccc3c2=O)c1C was read as eIF2B yeast act 20.8 and Yeast tox -17.6.
CC1Cc2ccccc2N1C(=O)CSc1nnc2c(n1)[nH]c1ccc(F)cc12 (stereo not drawn) was read as eIF2B yeast act 2.4 and Yeast tox 4.7.
Screening CN(C)CCN1C(=O)C(O)=C(C(=O)c2cc3ccccc3o2)C1c1ccccn1 (stereo not drawn) returned eIF2B yeast act -44.0 and Yeast tox -12.0.
`COc1cccc(NC(=O)CC2C(=O)NC3CCCCC3N2C(=O)c2ccc(F)cc2)c1` (stereo not drawn) gave eIF2B yeast act -11.4 and Yeast tox 13.7.
`Cc1cccc(-c2noc(CCCC(=O)N3CCOCC3)n2)c1` gave Yeast tox 15.2.
Brc1cnn(-c2nc(N3CCOCC3)nc(N3CCOCC3)n2)c1 was read as eIF2B yeast act 51.6* and Yeast tox -17.6.
`Cc1ccc(NC(=O)c2oc3ccccc3c2NC(=O)c2ccc3c(c2)OCO3)cc1` gave eIF2B yeast act 3.6 and Yeast tox 1.1.
For COc1ccccc1-c1nnc2sc(COc3ccc(Cl)cc3)nn12 the results were eIF2B yeast act 63.3* and Yeast tox 2.1.
For Cc1cc(NC(=O)COC(=O)C(Cc2ccccc2)NC(=O)c2ccco2)no1 (stereo not drawn) the results were eIF2B yeast act 19.9 and Yeast tox 13.1.
`COc1ccc(OC)c(NC(=O)CNC(=O)Cn2cnc3ccccc3c2=O)c1` gave eIF2B yeast act 64.9* and Yeast tox -3.7.
For CC(=O)N1CCCc2cc(S(=O)(=O)N3CCC(C)CC3)ccc21 the results were eIF2B yeast act 17.1 and Yeast tox 28.9.
For Cc1c(C(=O)N2CCN(c3ccccc3F)CC2)sc2nc(-c3ccccc3)cn12 the results were eIF2B yeast act 60.0* and Yeast tox 10.6.
`O=C(c1cccs1)N1CCCC1` gave eIF2B yeast act 4.5 and Yeast tox -0.2.
Screening COc1ccc(/C(N)=N/OC(=O)c2cccc([N+](=O)[O-])c2)cc1 returned eIF2B yeast act 15.6 and Yeast tox 0.4.
`CCCOc1ccc(N2C(=O)CC(SC(=NC)Nc3ccc(F)cc3)C2=O)cc1` (stereo not drawn) gave eIF2B yeast act 10.2 and Yeast tox -15.9.
For COc1cc(OC)c(-c2nn3c(-c4ccncc4)nnc3s2)cc1OC the results were eIF2B yeast act -0.5 and Yeast tox -27.0.
Screening CCCCN1C(=O)CN(CCc2ccccc2)C(=O)C1c1ccc(OC)cc1 (stereo not drawn) returned eIF2B yeast act 58.0* and Yeast tox 1.3.
`CCOC(=O)C1(CCSC)NC(c2ccco2)C2C(=O)N(C)C(=O)C21` (stereo not drawn) gave eIF2B yeast act 72.4* and Yeast tox -14.4.
For CN(C1CCCCC1)S(=O)(=O)c1ccc(S(=O)(=O)N2CCN(C(=O)c3ccccc3F)CC2)cc1 the results were eIF2B yeast act 18.0 and Yeast tox 8.8.
CCc1cccc(NC(=O)CN(c2ccc(OC)cc2)S(=O)(=O)c2c(C)n[nH]c2C)c1 was read as eIF2B yeast act -10.1 and Yeast tox -2.7.
Oc1ccccc1-c1nnc(-c2ccc(C(F)(F)F)cc2)o1 was read as eIF2B yeast act 52.8* and Yeast tox -4.2.
